Source: PubChem BioAssay
Rows were chosen to be rich in hits. Some 3% of all compounds tested hit in one or more screens of this group.
AI-2 QS modul – modulators of Vibrio harveyi AI-2 quorum sensing system; Vibrio harveyi JMH597 AI-2 luminescence/OD600 ratio, 9 h; stronger effect = lower value; strain lacks LuxN and CqsS sensors; 0 = neutral-control median; activity change, % at 7.5 µM; 300,000 compounds, 0.4% hits; AID 2094; in the data active = activity change below about -75%, passing the limit was not always enough; inconclusive = no clear call, values can overlap the other calls;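 note: luminescence divided by OD600 gain over 9 h not by final OD600 alone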
T cruzi repl – blocks replication of Trypanosoma cruzi. 300,000 compounds, 1.4% hits. inhibition, % (no concentration beside the values). AID 1885. T. cruzi beta-gal in NIH3T3, luminescence, 90 h;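 active = mean inhibition across valid replicates above about 55%, limit read from the data; inconclusive = mean below that limit but half or more replicates reach it; inactive = mean below it, under half of replicates reach it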;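 note: signal also drops with host cell toxicity which is not excluded here; higher percent means less beta-gal luminescence so fewer parasites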
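System – NIH/3T3 host cells with β-galactosidase reporter T. cruzi · Doses – single 50 nL compound addition per well in DMSO · Reagent – 5000 T. cruzi trypomastigotes/well · Medium – Low-serum DMEM with 2% FBS · Timing – ≥90 h infection period, 3 h prior cell attachment · Evaluation – parasite load inhibition, % · Technique – GalScreen luminescence, 60 min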
CendR NRP1 mod – modulators of CendR peptide binding to human neuropilin-1; O14786; FAM-RPARPAR peptide binding to NRP-1, fluorescence polarization; inhibition, % at 25 µM; 360,000 compounds, 0.85% hits; AID 602438;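 active = inhibition or corrected inhibition above about 18%, plus a signal ratio from 0.5 to 1.5, limit read from the data, passing the limit was not always enough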
Target sequence (O14786 whole entry, looked up): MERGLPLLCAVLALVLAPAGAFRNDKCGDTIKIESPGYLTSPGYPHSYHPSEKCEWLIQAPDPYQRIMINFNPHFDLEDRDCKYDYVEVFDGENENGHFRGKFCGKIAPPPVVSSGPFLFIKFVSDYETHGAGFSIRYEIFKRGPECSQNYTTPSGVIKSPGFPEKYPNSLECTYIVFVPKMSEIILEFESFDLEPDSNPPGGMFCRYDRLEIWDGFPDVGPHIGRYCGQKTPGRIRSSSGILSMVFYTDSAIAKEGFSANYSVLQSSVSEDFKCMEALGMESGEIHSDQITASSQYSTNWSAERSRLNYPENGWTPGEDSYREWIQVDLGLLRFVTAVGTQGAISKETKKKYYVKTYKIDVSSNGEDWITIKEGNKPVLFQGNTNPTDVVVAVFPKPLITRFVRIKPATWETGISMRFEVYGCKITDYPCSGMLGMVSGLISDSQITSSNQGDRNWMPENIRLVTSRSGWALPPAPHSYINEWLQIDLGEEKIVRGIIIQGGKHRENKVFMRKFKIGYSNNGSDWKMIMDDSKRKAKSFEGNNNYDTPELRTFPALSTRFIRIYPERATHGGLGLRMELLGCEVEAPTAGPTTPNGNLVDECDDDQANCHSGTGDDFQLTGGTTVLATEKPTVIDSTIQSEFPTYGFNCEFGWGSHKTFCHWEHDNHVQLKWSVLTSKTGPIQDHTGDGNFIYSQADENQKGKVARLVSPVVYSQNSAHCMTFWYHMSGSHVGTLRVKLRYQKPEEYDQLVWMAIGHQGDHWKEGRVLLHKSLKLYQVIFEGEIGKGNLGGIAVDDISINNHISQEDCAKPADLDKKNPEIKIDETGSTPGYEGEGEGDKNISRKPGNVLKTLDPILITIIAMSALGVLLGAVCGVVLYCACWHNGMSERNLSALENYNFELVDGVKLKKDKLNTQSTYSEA
V-ATPase pH – regulators of yeast V-ATPase proton transport; S. cerevisiae, pHLuorin cytosolic pH fluorescence; response, % at 10 µM; 350,000 compounds, 0.37% hits; AID 504577; in the data active = response mostly above about 7.3%, no sharp cut-off; inactive = mostly below about 5.4%; note: actives read high
HIF activator – HIF pathway transcriptional activation; activation, % at 7.5 µM (by protocol); AID 1910; 300,000 compounds, 0.32% hits; U2OS HRE-luciferase reporter, luminescence; normalized: DMSO 0%, desferrioxamine 100%;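 active = mean activation of at least 10% of the iron chelator positive control signal, with at least half of replicates also reaching 10%; inconclusive = mean and replicate majority disagree about reaching 10%; inactive = mean and most replicates under 10%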
CR mimetic SO – yeast age-related superoxide inhibition as caloric restriction mimetic | S. cerevisiae aged cells, superoxide DHE fluorescence; stronger effect = lower value | superoxide response (% of plate mean), % at 10 µM | 330,000 compounds, 0.18% hits;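 active = superoxide response under a set limit, about three screen SD below normal, cut at about 65% in these data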;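 note: yeast aged for seven days with compound at 30 °C before DHE staining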
CR mimetic CP – yeast aging superoxide inhibition, cherry pick confirmation. shares compounds with CR mimetic SO. 850 compounds, 1% hits. superoxide response (% of plate), % at 10 µM. S. cerevisiae aging, superoxide DHE fluorescence; stronger effect = lower value;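 active = superoxide signal below 65% of the plate average of sample wells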;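 note: cells aged with compound for 7 days at 30 degrees C before staining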
DHE fluor count – counter-screen for compounds affecting DHE oxidation and fluorescence in yeast; shares compounds with CR mimetic SO; S. cerevisiae BY4741, flow cytometry; stronger effect = lower value; fluorescence response, % at 10 µM; 850 tested, under 10 active; AID 435000;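 active = fluorescence response below 15%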;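 note: lower means stronger quenching of DHE signal or ROS scavenging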
A number is an active result; i = inactive; ? = inconclusive; nt = no result shown.

SMILES | AI-2 QS modul | T cruzi repl | CendR NRP1 mod | V-ATPase pH | HIF activator | CR mimetic SO | CR mimetic CP | DHE fluor count
C#CCSc1nnc(-c2cccc3ccccc23)o1 | i | i | i | i | i | i | nt | nt
COc1ccc(OC)c(S(=O)(=O)NCC(=O)NC2CCCc3ccccc32)c1 (centres undefined) | nt | nt | i | i | nt | nt | nt | nt
CCn1c(C)nnc1SCC(=O)Nc1ccc(C(C)=O)cc1 | i | i | i | i | i | 59 | i | i
CC1CC(C)CN(CC(=O)NCCc2ccc(S(N)(=O)=O)cc2)C1 (centres undefined) | i | i | i | i | i | 62 | i | i
NC(=O)C1CCN(c2nc(-c3ccccc3Br)cs2)CC1 | nt | nt | nt | nt | nt | i | nt | nt
COc1ccc(C(=O)c2cnc3cc4c(cc3c2C)OCO4)cc1 | i | i | i | i | i | i | nt | nt
COc1cc(/C=C2\CC(C(C)(C)C)C/C(=C\c3cc(OC)c(OC)c(OC)c3)C2=O)cc(OC)c1OC (centres undefined) | i | i | i | i | i | 56.6 | i | i
CC(CC(F)(F)F)N1CCC(n2nccc2NC(=O)CCOc2ccccc2)CC1 (centres undefined) | i | i | i | i | i | i | nt | nt
Cc1cc2ccccn2c1C(=O)c1ccccc1F | i | i | i | i | i | 62 | i | i
CCOC(=O)/C=C/c1cc(F)ccc1O | nt | nt | i | nt | nt | nt | nt | nt
Cc1ccc(Cl)cc1-c1cc(C(=O)Nc2ccc(F)cc2)[nH]n1 | nt | nt | i | nt | nt | nt | nt | nt
CCN(CC)c1ncnnc1-c1ccccc1 | i | i | i | i | i | i | nt | nt
Cc1ccc2cc(NC(=O)Cc3ccccc3)ccc2n1 | i | i | i | i | i | 63.1 | i | i
O=C(Nc1ccccc1F)c1ccc(CN2CCN(c3ccccc3)CC2)cc1 | i | i | i | i | i | i | nt | nt
COCCn1c(-c2ccc(Br)cc2)csc1=Nc1cccnc1 | i | nt | i | i | nt | i | nt | nt
CCn1c(SCC(=O)N2CCN(S(=O)(=O)c3ccccc3)CC2)nnc1-c1cccs1 | i | i | i | i | i | 63 | i | i
COc1cccc(NC(=S)N(CCc2c(C)[nH]c3ccc(C)cc23)Cc2cccs2)c1 | i | i | i | i | i | i | nt | nt
COc1cc(C(=O)NC(C)c2ccc(S(N)(=O)=O)cc2)ccc1OCC(=O)N1CCOCC1 (centres undefined) | i | i | i | i | i | i | nt | nt
COc1ccccc1CCN=C(N)NS(=O)(=O)c1cccs1 | i | i | i | i | i | i | nt | nt
O=C(Nc1cccc(Cl)c1)Nc1ccc2nccnc2c1 | i | i | i | i | i | 60 | i | i
OCCSc1nc(N2CCOCC2)nc(N2CCOCC2)n1 | i | i | i | i | i | i | nt | nt
CCOC(=O)C1(C)CCCN(C(=O)c2cc(C)on2)C1 (centres undefined) | nt | nt | i | nt | nt | nt | nt | nt
CC(=O)Nc1ccc(S(=O)(=O)N[C@@H](C)C(=O)NC2CCCc3ccccc32)cc1 (some centres undefined) | nt | nt | i | i | nt | i | nt | nt
N#C/C(=C\c1cccc2ccccc12)c1nn(-c2ccccc2)c(N)c1C#N | i | i | nt | nt | i | i | nt | nt
COc1ccc(C(C)NC(=O)c2ccccc2Br)cc1OC (centres undefined) | i | i | i | i | i | i | nt | nt
SMILES | AI-2 QS modul | T cruzi repl | CendR NRP1 mod | V-ATPase pH | HIF activator | CR mimetic SO | CR mimetic CP | DHE fluor count
CCOc1ccc(NC(=O)N2CCC(NC(=O)c3ccco3)CC2)cc1 | i | i | i | i | i | i | nt | nt
Cc1cccc(N2CCN(S(=O)(=O)c3ccc4c(c3)CCC(=O)N4)CC2C)c1 (centres undefined) | i | i | i | i | i | i | nt | nt
Cc1ccc(C(=O)N2CCN(c3cccc(Cl)c3)CC2)cc1C | i | i | i | i | i | i | i | i
O=C(c1ccccc1)N1CCN(c2ccc(Cl)cc2)CC1 | i | i | i | i | nt | i | i | i
O=C1COCCOCCOCC(=O)NCCN1 | i | i | i | i | i | i | nt | nt
CCC(CO)NCc1ccc2c(c1)n(C)c(=O)n2C (centres undefined) | i | i | i | i | i | 61 | i | i
C#CCSc1nnc(-c2ccc(C)cc2)o1 | i | i | i | i | i | i | i | i
